Data taken from ChEMBL document CHEMBL4393670 (J Med Chem, 2019).
Blank lines part the entries; values can stand above or below the compound they belong to. Calls of active or inactive are those of the source. No cut-off for these calls is given here. Residues, ends and D or L forms follow the SMILES beside them. *: point of attachment. Cbz = O=C(OCc1ccccc1)*; Boc = CC(C)(C)OC(=O)*; OBn = c1ccc(CO*)cc1; OtBu = CC(C)(C)O*

Columns and labels:
[1] = test system: NCI-H727; experiment: Cytotoxicity against human NCI-H727 cells after 72 hrs by CellTiter 96 AQueous one solution cell proliferation assay; type: functional, cell-based; conditions: NCI-H727, 72 h
Summary of the method: (§1)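 Cells in RPMI1640 with 10% FBS; H23 plated at 5000, H727, RPMI8226 and the Cfz-resistant subline at 10 000 cells/well. Resistant subline adapted to stepwise Cfz up to 80 nM over ~6 months, kept in 80 nM, then Cfz-free ~1 week before testing.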

[2] = molecular target: T1, Proteasome Macropain subunit MB1 (Homo sapiens, UniProt P28074); experiment: Inhibition of 20S proteasome beta5 subunit in human RPMI8226 cell lysate using Suc-LLVY-AMC as substrate pretreated for 1 hr followed by substrate addition and measured at 1 min interval by fluorescence assay; type: subcellular
T1 sequence (P28074 whole entry): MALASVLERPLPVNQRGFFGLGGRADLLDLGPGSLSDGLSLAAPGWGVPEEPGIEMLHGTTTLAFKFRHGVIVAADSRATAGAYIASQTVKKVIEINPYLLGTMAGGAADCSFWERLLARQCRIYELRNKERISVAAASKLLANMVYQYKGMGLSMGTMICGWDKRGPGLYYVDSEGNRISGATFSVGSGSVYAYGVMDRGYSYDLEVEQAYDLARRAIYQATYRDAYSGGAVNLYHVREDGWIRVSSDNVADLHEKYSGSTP

[3] = test system: NCI-H23; experiment: Cytotoxicity against human NCI-H23 cells after 72 hrs by CellTiter 96 AQueous one solution cell proliferation assay; type: functional, cell-based; conditions: NCI-H23, 72 h; summary of the method: as §1
[4] = molecular target: ATP-dependent translocase ABCB1 (Homo sapiens, UniProt P08183); experiment: Inhibition of P-gp in human RPMI8226/Cfzr cells assessed as potentiation of carfilzomib-induced cytotoxicity at 7.5 uM measured after 72 hrs by CellTiter 96 AQueous one solution cell proliferation assay; type: cell-based
[5] = Cytotoxicity against human RPMI8226/Cfzr cells after 72 hrs by CellTiter 96 AQueous one solution cell proliferation assay; type: functional, cell-based; conditions: RPMI-8226, 72 h; summary of the method: as §1
[6] = test system: RPMI-8226; experiment: Cytotoxicity against human RPMI8226 cells after 72 hrs by CellTiter 96 AQueous one solution cell proliferation assay; type: functional, cell-based; conditions: RPMI-8226, 72 h; summary of the method: as §1
[7] = Stability in Sprague-Dawley rat liver homogenate at 1 uM measured up to 20 mins by LC-MS/MS analysis
[8] = Half life in patient with relapsed and refractory multiple myeloma; type: ADME; conditions: human, in vivo
[9] = Selectivity ratio of IC50 for human NCI-H727 cells to IC50 for human NCI-H23 cells; type: functional
[10] = molecular target: T2, Proteasome subunit beta type-9 (Homo sapiens, UniProt P28065); experiment: Inhibition of purified human 20S immunoproteasome beta1 subunit using Ac-Pro-Ala-Leu-AMC as substrate pretreated for 1 hr followed by substrate addition and measured at 1 min interval by fluorescence assay
T2 sequence (P28065 whole entry): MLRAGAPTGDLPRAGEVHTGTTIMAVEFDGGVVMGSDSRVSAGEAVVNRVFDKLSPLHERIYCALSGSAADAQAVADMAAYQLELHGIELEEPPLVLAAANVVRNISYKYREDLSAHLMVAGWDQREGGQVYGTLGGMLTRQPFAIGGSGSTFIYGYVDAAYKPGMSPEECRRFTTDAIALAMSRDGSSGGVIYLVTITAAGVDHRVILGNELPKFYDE

[11] = test system: NCI-H727; experiment: Potency index, ratio of carfilzomib IC50 to test compound IC50 for human NCI-H727 cells; type: functional
[12] = Potency index, ratio of carfilzomib IC50 to test compound IC50 for human RPMI8226/Cfzr cells; type: functional
[13] = organism: Homo sapiens; experiment: Cytotoxicity against human multiple myeloma cells at 10 uM after 48 hrs by CellTiter Glo luminescent cell viability assay
[14] = organism: Homo sapiens; experiment: Cytotoxicity against human Btz-resistant multiple myeloma cells at 10 uM after 48 hrs by CellTiter Glo luminescent cell viability assay
[15] = Selectivity ratio of IC50 for human RPMI8226/Cfzr cells to IC50 for human RPMI8226 cells; type: functional

ATP-dependent translocase ABCB1, sequence (P08183 whole entry): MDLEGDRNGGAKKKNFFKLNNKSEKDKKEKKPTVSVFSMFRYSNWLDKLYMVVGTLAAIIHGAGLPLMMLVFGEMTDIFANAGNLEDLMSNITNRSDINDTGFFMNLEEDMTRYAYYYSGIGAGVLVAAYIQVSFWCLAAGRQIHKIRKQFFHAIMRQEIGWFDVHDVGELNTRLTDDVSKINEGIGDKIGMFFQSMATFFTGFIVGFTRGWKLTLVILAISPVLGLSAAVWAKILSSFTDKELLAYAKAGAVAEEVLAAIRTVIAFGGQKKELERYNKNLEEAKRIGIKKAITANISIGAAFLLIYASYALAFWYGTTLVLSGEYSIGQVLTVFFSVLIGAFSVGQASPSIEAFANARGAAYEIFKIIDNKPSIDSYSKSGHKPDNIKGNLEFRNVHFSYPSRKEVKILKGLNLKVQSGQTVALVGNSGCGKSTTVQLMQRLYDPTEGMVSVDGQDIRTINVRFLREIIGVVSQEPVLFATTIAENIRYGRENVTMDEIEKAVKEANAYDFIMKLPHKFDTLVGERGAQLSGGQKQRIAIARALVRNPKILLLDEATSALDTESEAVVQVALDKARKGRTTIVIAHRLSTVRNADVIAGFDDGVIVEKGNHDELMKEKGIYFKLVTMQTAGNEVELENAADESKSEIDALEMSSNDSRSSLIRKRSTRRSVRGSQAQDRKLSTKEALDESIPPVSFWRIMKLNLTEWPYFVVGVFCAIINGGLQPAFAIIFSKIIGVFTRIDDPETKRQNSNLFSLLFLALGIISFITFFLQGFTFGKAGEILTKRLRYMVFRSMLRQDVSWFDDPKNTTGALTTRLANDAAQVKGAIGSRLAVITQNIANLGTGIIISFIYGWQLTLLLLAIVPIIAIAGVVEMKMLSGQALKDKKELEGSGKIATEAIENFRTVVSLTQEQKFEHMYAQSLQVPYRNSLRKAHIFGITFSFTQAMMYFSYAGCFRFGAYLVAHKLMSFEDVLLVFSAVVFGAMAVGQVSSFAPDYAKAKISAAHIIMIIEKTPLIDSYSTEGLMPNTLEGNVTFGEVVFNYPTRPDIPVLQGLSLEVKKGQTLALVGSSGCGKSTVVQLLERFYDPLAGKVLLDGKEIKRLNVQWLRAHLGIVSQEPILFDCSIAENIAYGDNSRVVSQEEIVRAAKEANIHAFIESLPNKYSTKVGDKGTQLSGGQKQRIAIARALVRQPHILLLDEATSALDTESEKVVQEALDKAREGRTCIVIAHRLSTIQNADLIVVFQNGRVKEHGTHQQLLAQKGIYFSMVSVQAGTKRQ

Structure (SMILES): CC(C)C[C@H](NC(=O)[C@H](CCc1ccccc1)NC(=O)CN1CCOCC1)C(=O)N[C@@H](Cc1ccccc1)C(=O)N[C@@H](CC(C)C)C(=O)[C@@]1(CO[Si](c2ccccc2)(c2ccccc2)C(C)(C)C)CO1
IC50 [1]: > 10000 nM
IC50 [2]: 112 nM
IC50 [3]: > 10000 nM

IC50 [2]: 8 nM
Structure (SMILES): CC(C)C[C@H](NC(=O)[C@H](CCc1ccccc1)NC(=O)CN1CCOCC1)C(=O)N[C@@H](Cc1ccccc1)C(=O)N[C@@H](CC(C)C)C(=O)[C@@]1(COS(C)(=O)=O)CO1
IC50 [1]: 834 nM
IC50 [3]: 311 nM

Structure (SMILES): CC(C)(C)OC(=O)N[C@@H](CC(=O)OCc1ccccc1)C(=O)N[C@@H](CCCCNC(=O)OCc1ccccc1)C(=O)OC(C)(C)C [REVERSIN 121] (Boc-Asp(OBn)-Lys(Cbz)-OtBu)
inhibition (INH) [4]: Active

Stability [7]: Stable
half-life [8]: < 1 h
Structure (SMILES): CC(C)C[C@H](NC(=O)[C@H](CCc1ccccc1)NC(=O)CN1CCOCC1)C(=O)N[C@@H](Cc1ccccc1)C(=O)N[C@@H](CC(C)C)C(=O)[C@@]1(C)CO1 [CARFILZOMIB]
IC50 [1]: 610 to 611 nM
IC50 [5]: 269 to 270 nM
IC50 [6]: 7 nM
IC50 [3]: 18 to 18.3 nM

Structure (SMILES): CC(=O)N[C@@H](CSC(=O)[C@]1([C@@H](O)C(C)C)NC(=O)[C@H](C)[C@@H]1O)C(=O)O [LACTACYSTIN]
IC50 [1]: > 100000 nM
Ratio IC50 [9]: >19
IC50 [3]: 5230 nM

IC50 [2]: > 1000 nM
Structure (SMILES): COCCOCOC[C@]1(C(=O)[C@H](CC(C)C)NC(=O)[C@H](Cc2ccccc2)NC(=O)[C@H](CC(C)C)NC(=O)[C@H](CCc2ccccc2)NC(=O)CN2CCOCC2)CO1

IC50 [10]: 743 nM
IC50 [2]: 2.1 nM
Stability [7]: Stable
Structure (SMILES): CC(C)C[C@H](NC(=O)[C@H](CCc1ccccc1)NC(=O)CN1CCOCC1)C(=O)N[C@@H](Cc1ccccc1)C(=O)N[C@@H](CC(C)C)C(=O)[C@@]1(CO)CO1
IC50 [1]: 61 nM
IC50 [5]: 106 nM
Ratio IC50 [11]: 10
IC50 [3]: 29.4 nM
Ratio IC50 [12]: 3

Structure (SMILES): CCCCCCC(=O)N[C@@H](C)C(=O)N[C@@H](CC(C)C)C(=O)[C@@]1(CO[Si](C)(C)C(C)(C)C)CO1
IC50 [1]: 5210 nM
Activity [13]: Active
IC50 [10]: 140 nM
IC50 [5]: 2140 to 3720 nM
Activity [14]: Active
IC50 [6]: 2140 nM
IC50 [2]: > 10000 nM
Ratio IC50 [9]: 1.5
Ratio IC50 [15]: 1.7
IC50 [3]: 3370 nM

Structure (SMILES): CC(C)C[C@H](NC(=O)[C@H](Cc1ccccc1)NC(=O)c1cnccn1)B(O)O [BORTEZOMIB]
IC50 [1]: 25 nM
Ratio IC50 [9]: 2.5
IC50 [3]: 10 nM

IC50 [2]: > 1000 nM
Structure (SMILES): COCOC[C@]1(C(=O)[C@H](CC(C)C)NC(=O)[C@H](Cc2ccccc2)NC(=O)[C@H](CC(C)C)NC(=O)[C@H](CCc2ccccc2)NC(=O)CN2CCOCC2)CO1

Structure (SMILES): CCCCCCC(=O)N[C@@H](CO)C(=O)N[C@@H](CC(C)C)C(=O)[C@@]1(COCOCCOC)CO1
IC50 [1]: 4490 nM
Activity [13]: Active
IC50 [5]: 3410 nM
Activity [14]: Active
IC50 [6]: 2080 nM
Ratio IC50 [9]: 1.3
Ratio IC50 [15]: 1.6
IC50 [3]: 3400 nM

Structure (SMILES): CC(C)C[C@@H](C=O)NC(=O)[C@H](CC(C)C)NC(=O)[C@H](CC(C)C)NC(=O)OCc1ccccc1 [MG-132] (Cbz-Leu-Leu-Leu-aldehyde)
IC50 [1]: 980 nM
Ratio IC50 [9]: 2
IC50 [3]: 480 nM

Structure (SMILES): CC[C@H](C)[C@H](NC(=O)[C@H]([C@@H](C)CC)N(C)C(C)=O)C(=O)N[C@H](C(=O)N[C@@H](CC(C)C)C(=O)[C@@]1(C)CO1)[C@@H](C)O [EPOXOMYCIN]
IC50 [5]: 541 nM
IC50 [6]: 11 nM
Ratio IC50 [15]: 49.2

IC50 [2]: > 1000 nM
Structure (SMILES): COC[C@]1(C(=O)[C@H](CC(C)C)NC(=O)[C@H](Cc2ccccc2)NC(=O)[C@H](CC(C)C)NC(=O)[C@H](CCc2ccccc2)NC(=O)CN2CCOCC2)CO1

IC50 [10]: 36 nM
IC50 [2]: 1700 nM
Structure (SMILES): CCCCCCC(=O)N[C@@H](C)C(=O)N[C@@H](CC(C)C)C(=O)[C@@]1(CO)CO1
IC50 [1]: 690 nM
IC50 [5]: 310 nM
IC50 [3]: 580 nM
